Laboratory results reported in ChEMBL document CHEMBL1140384, “Synthesis and structure-activity relationships of suramin-derived P2Y11 receptor antagonists with nanomolar potency” (J Med Chem, 2005).

Key:
[1] = biological target: T1, P2Y purinoceptor 11 (Homo sapiens) (UniProt Q96G91); experiment: Relative potency was measured against P2Y purinoceptor 11; assay type: functional
T1 sequence (whole entry): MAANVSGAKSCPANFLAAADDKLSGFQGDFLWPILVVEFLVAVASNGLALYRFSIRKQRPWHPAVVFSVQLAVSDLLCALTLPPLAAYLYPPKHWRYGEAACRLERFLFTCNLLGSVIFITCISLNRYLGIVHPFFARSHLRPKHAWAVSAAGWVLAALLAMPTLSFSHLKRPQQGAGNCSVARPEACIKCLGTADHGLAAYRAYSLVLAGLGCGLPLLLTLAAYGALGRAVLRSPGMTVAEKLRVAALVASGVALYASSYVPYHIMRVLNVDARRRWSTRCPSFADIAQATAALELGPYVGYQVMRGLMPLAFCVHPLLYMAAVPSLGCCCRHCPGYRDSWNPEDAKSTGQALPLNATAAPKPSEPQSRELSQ

P2Y purinoceptor 11 [2] = biological target: T2, P2Y purinoceptor 11 (Homo sapiens, UniProt Q96G91); experiment: Inhibitory concentration against P2Y purinoceptor 11 expressed in 1321N1 astrocytoma cells; n=7; assay type: cell-based
T2 sequence (Q96G91 whole entry): T1 sequence (whole entry)
Summary of the method: (§1)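 Human P2Y11 stably expressed in 1321N1 astrocytoma cells (G418 selection), loaded with Oregon Green 488 BAPTA-1/AM (3 µM, 60 min, 25 °C) in Krebs-HEPES. Compound preincubated 30 min at 37 °C before injection of 1 µM ATPγS. Ca2+ fluorescence read at ex 485/em 520 nm for 30 s. IC50 from concentration-inhibition curves; independent experiments each run in triplicate.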

P2Y purinoceptor 2 = P2Y purinoceptor 2 (Homo sapiens, UniProt P41231); experiment: Percent inhibition of agonist-induced calcium mobilization at P2Y purinoceptor 2 recombinantly expressed in human HEK293 cells at 100 uM dose; assay type: functional, cell-based; conditions: in the assay text read “native in” for “recombinantly expressed in”
Summary of the method: (§2)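 Single 100 µM antagonist dose, preincubated 30 min at 37 °C, in a Ca2+ fluorescence assay (Oregon Green 488 BAPTA-1/AM). Agonists: 31.6 nM 2-MeSADP for native P2Y1 and 3.16 µM UTP for native P2Y2, both in HEK293 cells; 1 µM ATPγS for recombinant P2Y11 in 1321N1 cells. Response expressed as % of agonist control; mean ± SEM, n ≥ 3.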

P2Y purinoceptor 1 = P2Y purinoceptor 1 (Homo sapiens, UniProt P47900); experiment: Percent inhibition of agonist-induced calcium mobilization at P2Y purinoceptor 1 recombinantly expressed in human HEK293 cells at 100 uM dose; assay type: functional, cell-based; conditions: in the assay text read “native in” for “recombinantly expressed in”; summary of the method: as §2
[3] = biological target: T1, P2Y purinoceptor 11 (Homo sapiens); experiment: Percent inhibition of agonist-induced calcium mobilization at P2Y purinoceptor 11 recombinantly expressed in human 1321N1 astrocytoma cells at 100 uM dose
P2Y purinoceptor 11 [4] = biological target: T2, P2Y purinoceptor 11; experiment: Inhibitory concentration against P2Y purinoceptor 11 expressed in 1321N1 astrocytoma cells; n=3; assay type: cell-based; summary of the method: as §1
P2Y purinoceptor 11 [5] = biological target: T2, P2Y purinoceptor 11; experiment: Inhibitory concentration against P2Y purinoceptor 11 expressed in 1321N1 astrocytoma cells; n=6; assay type: cell-based; summary of the method: as §1
P2Y purinoceptor 11 [6] = biological target: T2, P2Y purinoceptor 11; experiment: Inhibitory concentration against P2Y purinoceptor 11 expressed in 1321N1 astrocytoma cells; n=4; assay type: cell-based; summary of the method: as §1

Sequence of P2Y purinoceptor 2 (P41231 whole entry): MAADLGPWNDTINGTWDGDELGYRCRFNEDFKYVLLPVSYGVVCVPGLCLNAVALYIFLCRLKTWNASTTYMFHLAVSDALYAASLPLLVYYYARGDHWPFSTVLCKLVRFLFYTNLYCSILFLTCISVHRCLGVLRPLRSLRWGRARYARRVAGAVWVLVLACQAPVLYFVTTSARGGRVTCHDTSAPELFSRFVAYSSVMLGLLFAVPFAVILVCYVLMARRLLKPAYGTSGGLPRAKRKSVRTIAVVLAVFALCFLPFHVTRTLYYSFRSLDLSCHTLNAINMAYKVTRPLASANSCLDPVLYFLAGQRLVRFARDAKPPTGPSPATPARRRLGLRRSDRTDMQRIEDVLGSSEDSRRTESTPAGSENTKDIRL
Sequence of P2Y purinoceptor 1 (P47900 whole entry): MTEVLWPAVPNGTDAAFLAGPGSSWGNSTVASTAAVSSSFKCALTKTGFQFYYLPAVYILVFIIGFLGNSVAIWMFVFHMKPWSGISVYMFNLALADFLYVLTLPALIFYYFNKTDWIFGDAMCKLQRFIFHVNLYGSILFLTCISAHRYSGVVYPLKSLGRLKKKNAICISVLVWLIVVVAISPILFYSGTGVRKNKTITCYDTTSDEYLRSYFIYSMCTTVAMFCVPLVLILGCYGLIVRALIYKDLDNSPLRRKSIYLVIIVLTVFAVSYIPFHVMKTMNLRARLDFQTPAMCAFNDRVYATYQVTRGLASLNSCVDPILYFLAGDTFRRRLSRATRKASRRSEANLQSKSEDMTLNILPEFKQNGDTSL

Row | SMILES | Rel potency [1] | Ki (P2Y purinoceptor 11 [2]) | inhibition (P2Y purinoceptor 2) | inhibition (P2Y purinoceptor 1) | inhibition [3] | Ki (P2Y purinoceptor 11 [4]) | Ki (P2Y purinoceptor 11 [5]) | Ki (P2Y purinoceptor 11 [6])
1 | COc1ccc(C(=O)Nc2ccc(S(=O)(=O)O)c3cc(S(=O)(=O)O)cc(S(=O)(=O)O)c23)cc1NC(=O)c1cccc(NC(=O)Nc2cccc(C(=O)Nc3cc(C(=O)Nc4ccc(S(=O)(=O)O)c5cc(S(=O)(=O)O)cc(S(=O)(=O)O)c45)ccc3OC)c2)c1 | 59 | 0.0759 µM | 44.9% | 23.2% | 92.2% | – | – | –
2 | CC(C)c1ccc(C(=O)Nc2ccc(S(=O)(=O)O)c3cc(S(=O)(=O)O)cc(S(=O)(=O)O)c23)cc1NC(=O)Nc1cc(C(=O)Nc2ccc(S(=O)(=O)O)c3cc(S(=O)(=O)O)cc(S(=O)(=O)O)c23)ccc1C(C)C | – | – | 14.2% | 28.7% | 23.2% | – | – | –
3 | COc1ccc(C(=O)Nc2ccc(S(=O)(=O)O)c3cc(S(=O)(=O)O)cc(S(=O)(=O)O)c23)cc1NC(=O)Nc1cc(C(=O)Nc2ccc(S(=O)(=O)O)c3cc(S(=O)(=O)O)cc(S(=O)(=O)O)c23)ccc1OC | – | – | 53.6% | 40% | 11.2% | – | – | –
4 | CC(C)c1ccc(C(=O)Nc2ccc(S(=O)(=O)O)c3cc(S(=O)(=O)O)cc(S(=O)(=O)O)c23)cc1NC(=O)c1cccc(NC(=O)Nc2cccc(C(=O)Nc3cc(C(=O)Nc4ccc(S(=O)(=O)O)c5cc(S(=O)(=O)O)cc(S(=O)(=O)O)c45)ccc3C(C)C)c2)c1 | 10 | – | 31.1% | 45% | 83.1% | 0.447 µM | – | –
5 | O=C(Nc1cc(C(=O)Nc2ccc(S(=O)(=O)O)c3cc(S(=O)(=O)O)cc(S(=O)(=O)O)c23)ccc1-c1ccccc1)Nc1cc(C(=O)Nc2ccc(S(=O)(=O)O)c3cc(S(=O)(=O)O)cc(S(=O)(=O)O)c23)ccc1-c1ccccc1 | – | – | 0% | 34.2% | 35.9% | – | – | –
6 | Cc1ccc(C(=O)Nc2ccc(S(=O)(=O)O)c3cc(S(=O)(=O)O)cc(S(=O)(=O)O)c23)cc1NC(=O)c1cccc(NC(=O)Nc2cccc(C(=O)Nc3cc(C(=O)Nc4ccc(S(=O)(=O)O)c5cc(S(=O)(=O)O)cc(S(=O)(=O)O)c45)ccc3C)c2)c1 [SURAMIN] | 15 | – | 50.5% | 54.5% | 93.7% | – | 0.302 µM | –
7 | COCc1ccc(C(=O)Nc2ccc(S(=O)(=O)O)c3cc(S(=O)(=O)O)cc(S(=O)(=O)O)c23)cc1NC(=O)c1cccc(NC(=O)Nc2cccc(C(=O)Nc3cc(C(=O)Nc4ccc(S(=O)(=O)O)c5cc(S(=O)(=O)O)cc(S(=O)(=O)O)c45)ccc3COC)c2)c1 | 1.9 | – | 44.3% | 47.5% | 71.6% | – | – | 2.4 µM
8 | O=C(Nc1cc(C(=O)Nc2ccc(S(=O)(=O)O)c3cc(S(=O)(=O)O)cc(S(=O)(=O)O)c23)ccc1Cl)Nc1cc(C(=O)Nc2ccc(S(=O)(=O)O)c3cc(S(=O)(=O)O)cc(S(=O)(=O)O)c23)ccc1Cl | – | – | 0% | 57.8% | 59% | – | – | –
9 | O=C(Nc1cc(C(=O)Nc2ccc(S(=O)(=O)O)c3cc(S(=O)(=O)O)cc(S(=O)(=O)O)c23)ccc1F)Nc1cc(C(=O)Nc2ccc(S(=O)(=O)O)c3cc(S(=O)(=O)O)cc(S(=O)(=O)O)c23)ccc1F | – | – | 0% | 60% | 64.7% | – | – | –
10 | CCc1ccc(C(=O)Nc2ccc(S(=O)(=O)O)c3cc(S(=O)(=O)O)cc(S(=O)(=O)O)c23)cc1NC(=O)Nc1cc(C(=O)Nc2ccc(S(=O)(=O)O)c3cc(S(=O)(=O)O)cc(S(=O)(=O)O)c23)ccc1CC | – | – | 20.8% | 38.4% | 39.9% | – | – | –
11 | CCc1ccc(C(=O)Nc2ccc(S(=O)(=O)O)c3cc(S(=O)(=O)O)cc(S(=O)(=O)O)c23)cc1NC(=O)c1cccc(NC(=O)Nc2cccc(C(=O)Nc3cc(C(=O)Nc4ccc(S(=O)(=O)O)c5cc(S(=O)(=O)O)cc(S(=O)(=O)O)c45)ccc3CC)c2)c1 | 4.5 | – | 48.8% | 48.7% | 84.9% | 1 µM | – | –
12 | O=C(Nc1cccc(C(=O)Nc2cc(C(=O)Nc3ccc(S(=O)(=O)O)c4cc(S(=O)(=O)O)cc(S(=O)(=O)O)c34)ccc2Cl)c1)Nc1cccc(C(=O)Nc2cc(C(=O)Nc3ccc(S(=O)(=O)O)c4cc(S(=O)(=O)O)cc(S(=O)(=O)O)c34)ccc2Cl)c1 | 42 | 0.107 µM | 55.2% | 40.6% | 93% | – | – | –
13 | O=C(Nc1cccc(C(=O)Nc2cc(C(=O)Nc3ccc(S(=O)(=O)O)c4cc(S(=O)(=O)O)cc(S(=O)(=O)O)c34)ccc2-c2ccccc2)c1)Nc1cccc(C(=O)Nc2cc(C(=O)Nc3ccc(S(=O)(=O)O)c4cc(S(=O)(=O)O)cc(S(=O)(=O)O)c34)ccc2-c2ccccc2)c1 | 15 | – | 73.2% | 75.1% | 79.9% | 0.302 µM | – | –
14 | COCc1ccc(C(=O)Nc2ccc(S(=O)(=O)O)c3cc(S(=O)(=O)O)cc(S(=O)(=O)O)c23)cc1NC(=O)Nc1cc(C(=O)Nc2ccc(S(=O)(=O)O)c3cc(S(=O)(=O)O)cc(S(=O)(=O)O)c23)ccc1COC | – | – | 13% | 31.7% | 23.8% | – | – | –
15 | Cc1ccc(C(=O)Nc2ccc(S(=O)(=O)O)c3cc(S(=O)(=O)O)cc(S(=O)(=O)O)c23)cc1NC(=O)Nc1cc(C(=O)Nc2ccc(S(=O)(=O)O)c3cc(S(=O)(=O)O)cc(S(=O)(=O)O)c23)ccc1C | 0.6 | – | 28.4% | 0% | 86.6% | 7.59 µM | – | –
16 | O=C(Nc1cccc(C(=O)Nc2ccc(S(=O)(=O)O)c3cc(S(=O)(=O)O)cc(S(=O)(=O)O)c23)c1)Nc1cccc(C(=O)Nc2ccc(S(=O)(=O)O)c3cc(S(=O)(=O)O)cc(S(=O)(=O)O)c23)c1 | – | – | 24% | 19.7% | 54.2% | – | – | –
